Compound activity as filed in PubChem BioAssay.
A selection: hits, their analogues and other compounds. The true share with any hit is near 1.9%.
p47phox inh: inhibitors of human p47phox binding | hit rate 0.53% among 220,000 | P14598 | p47phox/p22phox peptide binding, fluorescence polarization, 2 h | AID 1274 | inhibition, % at 24.7 µM;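 active = inhibition above about 30%, limit read from the data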;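 also: 0% = p47phox with labelled peptide and 100% = labelled peptide alone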
RAM inhibit: inhibitors of the yeast RAM network; S. cerevisiae dse1pr::URA3 reporter, 5-FOA growth OD615, 2 d; analog-sensitive cbk1-as2 kinase mutant strain; hit rate 1.8% among 190,000; inhibition, % at 50 µM;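 active = inhibition above a set limit, 3 SD over mean compound inhibition, cut at about 8.4% in these data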;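 also: 0% = DMSO-only wells with no growth and 100% = 10 µM 1-NA-PP1 full growth; inhibition rescues growth on 5-FOA so higher OD means more RAM inhibition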
p-CIP stab down: p/CIP protein destabilization; Q05BA5; F442A p/CIP-EGFP cells, EGFP fluorescence, 16 h; decrease of EGFP signal, % at 10 µM; hit rate 0.01% among 290,000; AID 1984;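 active = EGFP signal decrease of at least 30% at 10 µM or well 3 SD below plate mean, unless failing retest; inactive = the rest, including hits failing retest or dose response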
Target sequence (Q05BA5 1-1403): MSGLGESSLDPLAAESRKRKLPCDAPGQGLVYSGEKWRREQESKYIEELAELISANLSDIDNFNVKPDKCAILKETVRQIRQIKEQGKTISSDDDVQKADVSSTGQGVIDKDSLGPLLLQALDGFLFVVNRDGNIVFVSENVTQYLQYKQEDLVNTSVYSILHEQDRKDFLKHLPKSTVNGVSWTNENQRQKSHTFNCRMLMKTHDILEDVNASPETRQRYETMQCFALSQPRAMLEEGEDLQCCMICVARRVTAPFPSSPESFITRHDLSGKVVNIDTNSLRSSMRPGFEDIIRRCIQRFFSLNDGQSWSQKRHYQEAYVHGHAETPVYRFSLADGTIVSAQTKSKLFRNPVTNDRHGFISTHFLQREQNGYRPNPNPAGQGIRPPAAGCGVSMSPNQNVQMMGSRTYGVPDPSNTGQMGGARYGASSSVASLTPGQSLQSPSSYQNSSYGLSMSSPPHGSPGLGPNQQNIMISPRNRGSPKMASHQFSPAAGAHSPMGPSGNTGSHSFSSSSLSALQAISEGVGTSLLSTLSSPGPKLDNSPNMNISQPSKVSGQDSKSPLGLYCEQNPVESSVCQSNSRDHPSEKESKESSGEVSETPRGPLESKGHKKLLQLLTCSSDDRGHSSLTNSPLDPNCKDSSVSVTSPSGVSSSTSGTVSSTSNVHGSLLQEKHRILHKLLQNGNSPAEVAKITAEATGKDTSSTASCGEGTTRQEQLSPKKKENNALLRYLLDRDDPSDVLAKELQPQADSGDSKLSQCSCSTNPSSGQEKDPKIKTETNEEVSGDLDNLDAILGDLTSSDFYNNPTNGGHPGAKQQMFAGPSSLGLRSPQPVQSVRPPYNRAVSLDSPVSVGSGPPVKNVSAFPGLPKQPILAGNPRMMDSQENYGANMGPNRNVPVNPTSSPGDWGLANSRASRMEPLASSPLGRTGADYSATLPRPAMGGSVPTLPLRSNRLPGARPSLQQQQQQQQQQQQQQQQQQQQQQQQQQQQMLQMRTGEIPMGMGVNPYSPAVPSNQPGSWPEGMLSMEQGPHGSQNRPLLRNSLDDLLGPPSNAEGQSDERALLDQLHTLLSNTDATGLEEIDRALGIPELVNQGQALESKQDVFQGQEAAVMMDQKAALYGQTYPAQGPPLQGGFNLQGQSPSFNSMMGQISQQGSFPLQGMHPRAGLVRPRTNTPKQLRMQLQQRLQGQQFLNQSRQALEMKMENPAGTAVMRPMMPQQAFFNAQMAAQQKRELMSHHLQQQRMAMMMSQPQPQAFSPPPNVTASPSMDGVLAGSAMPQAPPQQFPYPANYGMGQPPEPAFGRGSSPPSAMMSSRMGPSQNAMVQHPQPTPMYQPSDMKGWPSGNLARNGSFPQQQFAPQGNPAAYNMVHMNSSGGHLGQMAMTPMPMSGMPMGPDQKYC
Dynein cargo inh: dynein cargo transport inhibition; 3617.4 mouse cells, GR-EGFP nuclear translocation imaging; test concentration mostly 20 µM; stimulated with dexamethasone, 1 µM; stronger effect = lower value; z-score, hits read low; hit rate 0.47% among 220,000; AID 1381;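 active = plate z-score of nuclear minus cytoplasmic receptor signal below a set negative limit, without overly bright fluorescence or cell loss, cut at about -3.5 in these data, passing the limit was not always enough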;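 also: z-score of nuclear minus cytoplasmic ring GR-EGFP intensity difference per well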
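Buffer or medium: tet-free, stripped-serum medium; Also added: dexamethasone, 1.0 µM final; Technique: high-content fluorescence imaging after fixation; Times: 48 h induction, 1 h compound, 30 min dex at 37 °C; Read-out: per-cell GR-EGFP intensity, nucleus versus surrounding cytoplasmic ring, well-averaged.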
* marks the source's active call; other numbers are inactive results; i = inactive; x = no result shown.

SMILES	p47phox inh	RAM inhibit	p-CIP stab down	Dynein cargo inh
O=c1c2ccccc2sn1-c1cc(S(=O)(=O)N2CCOCC2)ccc1N1CCOCC1	73.6*	9.2*	-23.1	-6.54*
O=C(c1ccco1)N1C(=O)c2cccc3cccc1c23	150.2*	2.8	-8.4	-0.0421
O=C(O/N=C\c1ccc(N2CCCCC2)c([N+](=O)[O-])c1)c1cccc(Cl)c1	-4.7	11.2*	-7.6	0.405
CCOC(=O)c1c(C)[nH]c(C)c1S(=O)(=O)N(C)CC(=O)N1CCN(c2ccc(OC)cc2)CC1	x	x	5.1	x
CC(C)N1C(=O)C(Cc2nc3ccccc3c(=O)n2-c2ccccc2)c2ccccc21 (stereo not drawn)	-6.7	4.2	8.1	0.326
O=C1/C(=C/c2cccc(F)c2)Oc2cc(O)ccc21	x	x	-8.0	x
C[C@@H](C(=O)NCc1ccc(S(C)(=O)=O)cc1)[C@H]1C[C@]1(C)[C@H](NC(=O)OCc1ccccc1)c1ccccc1	0.2	9.2*	-16.3	0.0183
COC(=O)c1cc(OC)c(OC)cc1NC(=O)c1cc(C(C)(C)C)oc1C	-23.9	x	-5.3	-0.838
O=C(O)C(Cc1ccccc1)N1C(=O)/C(=C/c2cccnc2)SC1=S (stereo not drawn)	-6.5	x	-0.3	-0.131
Cc1ccc(-n2c(CSc3nc(C)cc(C)n3)nnc2SCC(=O)Nc2nccs2)cc1	36.3*	x	1.1	0.19
Cc1cccc(NC(=O)CN2C(=O)N/C(=C/c3cc(C)n(-c4ccncc4)c3C)C2=O)c1	45.6*	-1.5	-2.1	0.291
Cc1cc(C)c2c(N)c(C(=O)c3ccc(Cl)cc3)sc2n1	8.9	0.5	-8.7	-0.39
CCCOc1ccc(Cn2c(=O)oc3ccc(C)cc32)cc1OC	-4.1	8.6*	-7.8	2.22
Cc1c(N2C(=O)/C(=C\c3ccc(N(C)C)cc3)N(C)C2=S)c(=O)n(-c2ccccc2)n1C	-262.2	4.9	-118.0	-0.267
CC(C)NC(=O)CSc1nc(N)c(NC(=O)c2ccccc2F)c(=O)[nH]1	-0.3	1.4	-15.4	1.1
Clc1ccc(CSc2cc3c(nn2)-c2ccccc2CC3)cc1	-7.8	10.3*	3.4	-0.998
COC(=O)c1cc(S(=O)(=O)Nc2ccc(C)cn2)c[nH]1	x	x	-14.8	x
C[C@@H](C(=O)NCc1ccccc1)[C@@H]1C[C@@]1(C)[C@@H](NC(=O)OCc1ccccc1)c1ccccc1	4.1	7.0	-8.6	0.144
CC(NC(=O)COC(=O)c1cccs1)c1ccccc1 (stereo not drawn)	x	x	-9.2	x
O=C(c1cc(-c2ccc(Cl)cc2)on1)N1CCOCC1	-17.7	2.3	2.3	-0.768
Cc1[nH]c2ccccc2c1N=Nc1ccccc1C(=O)O	-10.0	9.8*	-4.0	2.58
CN1C(=S)N(c2cccnc2)C(=O)/C1=C\c1ccc(N(C)C)cc1	85.8*	2.8	-22.4	0.934
O=C(Nc1c2c(nn1-c1ccc(F)cc1)CS(=O)C2)c1ccc2c(c1)OCO2 (stereo not drawn)	x	x	6.6	x
CN(c1cccc(NC(=O)CN(c2ccc(Cl)c(Cl)c2)S(=O)(=O)c2ccccc2)c1)S(C)(=O)=O	-17.6	9.7*	8.7	-0.357
O=C1c2cccnc2C(Nc2ccc(F)c(Cl)c2)N1Cc1cccs1 (stereo not drawn)	-4.2	0.5	-10.8	2.3
SMILES	p47phox inh	RAM inhibit	p-CIP stab down	Dynein cargo inh
O=C(O)c1ccc(Cl)c2c1C1C=CCC1C(c1ccccn1)N2 (stereo not drawn)	40.2*	3.2	-14.1	0.0789
COc1ccc(C(CCNC(C)c2ccccc2)C(C)C)cc1 (stereo not drawn)	42.2*	x	0.9	-0.0352
Cc1cc(CN2CCCCC2C(=O)Nc2ccc(Oc3cccnc3)cc2)oc1C (stereo not drawn)	x	x	-13.2	x
Cc1cccc(-c2noc(CN(C(=O)/C=C/c3ccccc3Cl)C(C)C)n2)c1	-1.1	11.3*	2.0	-0.0792
COc1ccc(-n2cccc2/C=C2\C(=N)N3N=C(C(C)C)SC3=NC2=O)cc1	-18.0	11.1*	-13.1	-0.385
CC(C)C(c1nnnn1C1CCCC1)N1CCc2ccccc21 (stereo not drawn)	-17.3	1.4	1.4	1.56
Nn1c(SCc2nc3ccccn3c2Br)nnc1-c1cccnc1	56.6*	0.7	-18.4	-0.0336
CCc1ccccc1NC(=O)c1ccc(NS(C)(=O)=O)cc1	-8.1	0.2	-1.4	-0.382
Cc1cc(C)cc(NC(=O)c2cccn2-c2ncc(C(F)(F)F)cc2Cl)c1	-11.6	3.9	2.1	0.0856
O=C(CN(c1ccccc1F)S(=O)(=O)c1ccccc1)NC1CCCCCC1	3.1	10.6*	-10.2	-0.568
Fc1ccc2nc3[nH]c4ccccc4c3nc2c1	-4.0	8.9*	-157.8	-0.0465
COc1ccc(NC(=S)N(Cc2cccnc2)Cc2cc3cc(OC)c(OC)cc3[nH]c2=O)cc1	-0.3	8.6*	-9.4	-0.427
CCOC(=O)c1c(NC(=O)C2CCCN(S(=O)(=O)c3ccc(C)cc3)C2)sc2c1CCCC2 (stereo not drawn)	-6.4	4.5	-0.5	0.77
O=S(=O)(NCCSCc1c(Cl)cccc1Cl)c1ccc2c(c1)OCCO2	-7.2	8.8*	-15.0	-0.167
Cc1ccc(N2C(=O)C3C(C2=O)N2C(c4cccs4)C4C(=O)N(c5ccc(C)cc5)C(=O)C4N2C3c2cccs2)cc1 (stereo not drawn)	-101.6	8.6*	3.9	-0.213
CCN(CC)S(=O)(=O)c1cc(C(=O)Oc2cccc(-c3cnc4ccccc4n3)c2)ccc1OC	-20.0	4.2	4.1	-0.23
O=C(CCNc1ccc(F)cc1)c1cc2ccccc2o1	61.6*	1.9	15.4	0.6
COc1ccc(C2C(C(C)=O)=C(C)N=c3s/c(=C\c4cc(C)n(C)c4C)c(=O)n32)c(OC)c1 (stereo not drawn)	-57.9	8.4*	-690.8	-1.07
COc1ccc(OCCn2c(C)c(/C=N/n3cnnc3)c3ccccc32)cc1	0.7	10.0*	11.4	0.488
Cc1[nH]c2ccccc2c1N=Nc1cccc(C(=O)O)c1	-14.4	-1.7	-8.0	1.88
CCOC(=O)CSc1nnc(CCCCCN2C(=O)c3cccc4cccc(c34)C2=O)o1	-5.9	10.8*	-2.1	-0.88
Cc1ccc(Cl)cc1N1CCN(C(=O)c2ccc3nc[nH]c3c2)CC1	122.9*	1.0	2.2	0.808
O=C(CSCc1c(Cl)cccc1Cl)Nc1ccc2c(c1)OCO2	0.8	9.7*	11.8	1.07
CC(C)Oc1ccccc1/C=N/Nc1ccccc1[N+](=O)[O-]	-15.9	8.5*	-7.3	-0.696
CC(=O)Nc1ccc(-c2nnc(SCc3c(C)cc(C)cc3C)n2C)cc1	-2.4	8.5*	-5.2	-1.28
SMILES	p47phox inh	RAM inhibit	p-CIP stab down	Dynein cargo inh
COc1ccc(C(=O)N/C(=C\c2cn(S(=O)(=O)N(C)C)c3ccccc23)C(=O)NC(C)C)cc1	0.0	9.3*	8.3	0.809
CCN(c1ccccc1)S(=O)(=O)c1ccc(C(=O)OC(C)C(=O)NCCC2=CCCCC2)cc1 (stereo not drawn)	-14.6	9.0*	-2.7	-0.0493
COC(=O)CNC(=O)CSc1nc2c(sc(=S)n2-c2ccccc2)c(=O)[nH]1	x	x	-16.8	x
CCOC(=O)c1cnn(-c2nc(-c3ccc(F)cc3)cs2)c1C(F)(F)F	-9.5	9.2*	-7.8	-0.399
CCOC(=O)c1nn(-c2ccc(OCC)cc2)c2nc(-c3cccc(OC)c3)c(C#N)c(=O)n12	4.5	9.7*	4.9	1.08
O=C1Nc2ccccc2S/C1=C/Nc1cccc(Cl)c1	12.6	8.4*	-5.2	0.0604
Cc1ccccc1Cc1c(C)nc2nc(SCC(=O)NCc3ccco3)nn2c1C	-8.3	1.6	-3.3	-1.01
COc1ccc(OCCNS(=O)(=O)c2ccc3oc4ccccc4c3c2)cc1	-9.5	4.0	-0.6	2.2
CCN1C(=O)c2cccc3c(NC(=O)c4cccc(N5C(=O)CCC5=O)c4)ccc1c23	1.7	9.3*	-3.3	1.44
